Measurements reported in ChEMBL document CHEMBL1145913, “Synthesis and evaluation of imidazole acetic acid inhibitors of activated thrombin-activatable fibrinolysis inhibitor as novel antithrombotics” (J Med Chem, 2003).
Each block holds one molecule with its values, some of them ahead of it.

How the values were obtained:
[1] = Bioavailability in dog; type: ADME, organism-based, Canis lupus familiaris; conditions: in vivo
[2] = In vitro inhibition of purified Carboxypeptidase N (CPN) by spectrophotometric assay
[3] = Tested in vivo for time-to-occlusion in carotid artery of african green monkey when administered at a dose of 0.03 mg/kg iv bolus + 0.01 mg/(kg.min) continuous infusion; type: functional, Cercopithecidae
[4] = Half life in rat; type: ADME, organism-based; conditions: in vivo
[5] = Tested in vivo for bleeding time in african green monkey when administered at a dose of 0.3 mg/kg iv bolus + 0.1 mg/(kg.min) continuous infusion; type: functional, Cercopithecidae
Procedure, shortened: (§1)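 African green monkeys receive an iv bolus and then continuous infusion for 300 min, or vehicle. Template bleeding time is measured.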

[6] = Tested in vivo for bleeding time in african green monkey when administered at a dose of 0.1 mg/kg iv bolus + 0.03 mg/(kg.min) continuous infusion; type: functional, Cercopithecidae; procedure, shortened: as §1
[7] = Concentration of compound that gives 50% of the maximum acceleration of lysis was determined by clot lysis assay using human plasma; type: functional
[8] = Tested in vivo for bleeding time in african green monkey when administered at a dose of 0.05 mg/kg iv bolus + 0.02 mg/(kg.min) continuous infusion; type: functional, Cercopithecidae; procedure, shortened: as §1
[9] = Tested in vivo for bleeding time in african green monkey when administered along with saline; type: functional, Cercopithecidae; procedure, shortened: as §1
[10] = In vitro inhibition of thrombin-activatable fibrinolysis was determined against TAFIa enzyme by ECL assay
[11] = Tested in vivo for time-to-occlusion in carotid artery of african green monkey when administered at a dose of 0.1 mg/kg iv bolus + 0.03 mg/(kg.min) continuous infusion; type: functional, Cercopithecidae
[12] = Tested in vivo for time-to-occlusion in jugular vein of african green monkey when administered along with saline; type: functional, Cercopithecidae
Procedure, shortened: (§2)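 African green monkey jugular vein model. Time-to-occlusion is recorded during iv bolus plus continuous infusion for 300 min; vehicle-treated animals are included.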

[13] = Half life in rhesus; type: ADME, organism-based, Macaca mulatta; conditions: rhesus monkey, in vivo
[14] = Bioavailability in rat; type: ADME, organism-based; conditions: in vivo
[15] = Volume of distribution in rhesus; type: ADME, organism-based, Macaca mulatta; conditions: rhesus monkey, in vivo; read-out: Vdss
[16] = Tested in vivo for time-to-occlusion in jugular vein of african green monkey when administered at a dose of 0.1 mg/kg iv bolus + 0.03 mg/(kg.min) continuous infusion; type: functional, Cercopithecidae; procedure, shortened: as §2
[17] = Tested in vivo for time-to-occlusion in jugular vein of african green monkey when administered at a dose of 0.3 mg/kg iv bolus + 0.1 mg/(kg.min) continuous infusion; type: functional, Cercopithecidae; procedure, shortened: as §2
[18] = Tested in vivo for time-to-occlusion in jugular vein of african green monkey when administered at a dose of 0.03 mg/kg iv bolus + 0.01 mg/(kg.min) continuous infusion; type: functional, Cercopithecidae; procedure, shortened: as §2
[19] = Clearance in rat; type: ADME, organism-based; conditions: in vivo
[20] = Tested in vivo for time-to-occlusion in carotid artery of african green monkey when administered at a dose of 0.05 mg/kg iv bolus + 0.02 mg/(kg.min) continuous infusion; type: functional, Cercopithecidae
[21] = Clearance in rhesus; type: ADME, organism-based, Macaca mulatta; conditions: rhesus monkey, in vivo
[22] = Half life in dog; type: ADME, organism-based, Canis lupus familiaris; conditions: in vivo
[23] = Tested in vivo for bleeding time in african green monkey when administered at a dose of 0.03 mg/kg iv bolus + 0.01 mg/(kg.min) continuous infusion; type: functional, Cercopithecidae; procedure, shortened: as §1
[24] = Volume of distribution in dog; type: ADME, organism-based, Canis lupus familiaris; conditions: in vivo, read-out: Vdss
[25] = Volume of distribution in rat; type: ADME, organism-based; conditions: in vivo, read-out: Vdss
[26] = Clearance in dog; type: ADME, organism-based, Canis lupus familiaris; conditions: in vivo
[27] = Bioavailability in rhesus; type: ADME, organism-based, Macaca mulatta; conditions: rhesus monkey, in vivo
[28] = Tested in vivo for time-to-occlusion in carotid artery of african green monkey when administered along with saline; type: functional, Cercopithecidae
[29] = Tested in vivo for time-to-occlusion in carotid artery of african green monkey when administered at a dose of 0.3 mg/kg iv bolus + 0.1 mg/(kg.min) continuous infusion; type: functional, Cercopithecidae
[30] = Tested in vivo for time-to-occlusion in jugular vein of african green monkey when administered at a dose of 0.05 mg/kg iv bolus + 0.02 mg/(kg.min) continuous infusion; type: functional, Cercopithecidae; procedure, shortened: as §2
[31] = biological target: Carboxypeptidase B2 (Homo sapiens) (UniProt Q96IY4); assay: In vitro inhibition of activated thrombin-activatable fibrinolysis inhibitor (TAFIa) was determined by ECL enzyme assay

SMILES: CC(C)CCn1cnc(C(Cc2ccc(N)nc2)C(=O)O)c1 (stereo in doubt; 10j(-))
bioavailability [1]: 38%
IC50 [2]: > 50 µM
TTO [3]: 61 min
half-life [4]: 66 min
Bleeding time [5]: 2.9 min
Bleeding time [6]: 2.3 min
CLT50 [7]: 0.056 µM
Bleeding time [8]: 2.2 min
Bleeding time [9]: 2 min
IC50 [10]: 0.002 µM
TTO [11]: 52 min
TTO [12]: 96 min
half-life [13]: 48 min
bioavailability [14]: 47%
Vd [15]: 0.26 L/kg
TTO [16]: 171 min
TTO [17]: 216 min
TTO [18]: 128 min
clearance [19]: 1.92 L/h/kg
TTO [20]: 62 min
clearance [21]: 0.366 L/h/kg
half-life [22]: 36 min
Bleeding time [23]: 2 min
Vd [24]: 0.28 L/kg
Vd [25]: 1.36 L/kg
clearance [26]: 0.366 L/h/kg
bioavailability [27]: 12%
TTO [28]: 51 min
TTO [29]: 85 min
TTO [30]: 147 min

SMILES: CCCCn1cnc(C(Cc2ccc(N)nc2)C(=O)O)c1 (centres undefined)
IC50 [2]: > 50 µM
CLT50 [7]: 0.15 µM

SMILES: O=C(O)C(Cc1ccccc1)c1c[nH]cn1 (centres undefined)
IC50 [2]: > 50 µM
CLT50 [7]: >50 µM
IC50 [31]: > 100 µM

SMILES: CCn1cnc(C(Cc2ccc(N)nc2)C(=O)O)c1 (centres undefined)
IC50 [2]: > 50 µM
CLT50 [7]: 0.65 µM

SMILES: CC(C)CCn1cnc(C(Cc2ccc(N)nc2)C(=O)O)c1 (racemic)
CLT50 [7]: 0.12 µM
IC50 [10]: 0.005 µM

SMILES: O=C(O)CC(Cc1ccccc1)C(=O)O (centres undefined)
CLT50 [7]: >50 µM

SMILES: Nc1ccc(CC(C(=O)O)c2cn(Cc3ccccc3)cn2)cn1 (centres undefined)
IC50 [2]: > 50 µM
CLT50 [7]: 0.74 µM
IC50 [31]: 0.028 µM

Now from value to molecule, other results behind:

IC50 [10]: 0.08 µM
SMILES: Nc1ccc(CC(C(=O)O)c2c[nH]cn2)cn1 (racemic)
CLT50 [7]: 0.97 µM

IC50 [10]: 0.04 µM
SMILES: Nc1ccc(CC(C(=O)O)c2c[nH]cn2)cn1 (single isomer, unassigned; (-))
CLT50 [7]: 0.5 µM

IC50 [2]: > 50 µM
SMILES: Cn1cnc(C(Cc2ccc(N)nc2)C(=O)O)c1 (centres undefined)
CLT50 [7]: 0.42 µM

IC50 [2]: > 50 µM
SMILES: CC(C)n1cnc(C(Cc2ccc(N)nc2)C(=O)O)c1 (centres undefined)
CLT50 [7]: 1.06 µM

IC50 [2]: > 50 µM
IC50 [10]: 1.8 µM
SMILES: Nc1ccc(CC(C(=O)O)c2c[nH]cn2)cn1 (stereo in doubt; 10b(+))
CLT50 [7]: >10 µM
